Measured values taken from ChEMBL document CHEMBL1121847, “Synthesis of thyrotropin-releasing hormone analogues with selective central nervous system effects” (J Med Chem, 1981).

Key:
[1] = Acid dissociation constant was measured; format: ADME
[2] = species on record: Rattus norvegicus; experiment: CNS activity was measured by the ability to restore the anticonvulsant effect of methazolamide in reserpine treated rats; format: functional; set-up: unit not given beside the values
Summary of the method: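 Rats pretreated with reserpine received varying doses of analogue, and the read-out was restoration of methazolamide's anticonvulsant activity. Potency is expressed relative to TRH.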

[3] = tested on: Rattus norvegicus; experiment: Compound was evaluated in vivo for its ability to stimulate release of [125I]-labeled T3 and T4 after administration of varying doses; format: functional
Summary of the method: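 Varying doses of analogue were given in vivo, with ¹²⁵I-labeled T₃ and T₄ measured afterwards. Potency is expressed relative to TRH.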

SMILES	pKa [1]	CNS activity [2]	Hormonal activity [3]
NC(=O)[C@@H]1CSCN1C(=O)[C@H](Cc1c[nH]cn1)NC(=O)[C@@H]1CCCC(=O)N1 [listing 2 of 2 here]	–	35	1
COC(=O)[C@@H]1CCCCN1C(=O)[C@H](Cc1c[nH]cn1)NC(=O)[C@@H]1CCC(=O)N1 [listing 1 of 2 here]	–	1	0.2
COC(=O)[C@@H]1CCCCN1C(=O)[C@H](Cc1c[nH]cn1)NC(=O)[C@@H]1CCCC(=O)N1	–	0.9	0.02

Continued, in another order:

pKa [1]	SMILES	CNS activity [2]	Hormonal activity [3]
6.1	NC(=O)[C@@H]1CSCN1C(=O)[C@H](Cc1c[nH]cn1)NC(=O)[C@@H]1CCCC(=O)N1 [listing 1 of 2 here]	–	–
6.18	COC(=O)[C@@H]1CCCCN1C(=O)[C@H](Cc1c[nH]cn1)NC(=O)[C@@H]1CCC(=O)N1 [listing 2 of 2 here]	–	–
6.18	NC(=O)[C@@H]1CCCN1C(=O)[C@H](Cc1c[nH]cn1)NC(=O)[C@@H]1CCCC(=O)N1	4	1
